pIC50: −log10 of the molar value. Calls of active or inactive are those of the source. The rule behind the calls is not given here.
Key:
LNCaP = assay: Cytotoxicity against human LNCAP cells after 24 hrs by MTT assay; type: functional, cell-based
PC-3 [1] = assay: Cytotoxicity against human PC3 cells after 24 hrs by MTT assay; type: functional, cell-based; conditions: PC-3, 24 h
Nucleic Acid [2] = assay: Binding affinity to calf thymus dsDNA in biosensor assessed as oxidation of exposed bases at 10^-4 M by differential pulse voltametry; type: nucleic-acid assay; conditions: Bos taurus
Outline: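 Glassy carbon electrode polished with alumina, then pretreated by five cyclic scans 0 to +1.4 V in acetate buffer pH 4.5. Electrode coated with a dsDNA gel layer, then 20 µL of 10⁻⁴ M ethanolic compound added with drying. DPV in acetate buffer from 0 to 1.4 V: pulse amplitude 50 mV, pulse width 70 ms, step 2 mV, scan rate 5 mV/s, 25 °C. An untreated dsDNA electrode served as blank.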

Nucleic Acid [3] = assay: Binding affinity to calf thymus ssDNA in solution assessed as oxidation of exposed bases at 10^-4 M by differential pulse voltametry; type: nucleic-acid assay; conditions: Bos taurus
Outline: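 ssDNA made by dissolving dsDNA (3.0 mg/mL) in 1 M HCl with heating for 1 h. Compound was incorporated into a carbon paste electrode; blank paste contained ethanol only. DPV at pH 4.5 in ssDNA solution (1.0 × 10⁻⁴ M): equilibration 5 s, step 2 mV, pulse amplitude 50 mV, scan rate 5 mV/s.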

V79 [4] = assay: Selectivity ratio of IC50 for chinese hamster V79 cells to IC50 for human SF295 cells
[5] = Haemolysis in mouse erythrocytes at 200 ug/mL after 30 mins by spectrophotometry; type: ADME, cell-based; conditions: erythrocyte, 0.5 h
Outline: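 Mouse erythrocytes used as a 2% suspension in 0.85% NaCl with 10 mM CaCl₂. Compounds tested across 1.5–200 µg/mL with 1% Triton X-100 as positive control. Incubated 30 min at room temperature, then centrifuged. Released haemoglobin in the supernatant measured at 540 nm.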

PBMC = assay: Cytotoxicity against human PBMC after 72 hrs by alamar blue assay; type: cell-based
Outline: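 PBMC isolated from heparinised blood of healthy non-smoking donors by Ficoll-Hypaque density gradient. Cultured in RPMI-1640 with 20% FBS, glutamine, antibiotics and 2% phytohaemagglutinin at 37 °C, 5% CO₂. Plated at 3 × 10⁵ cells/mL; compounds in DMSO added at 0.048–25 µg/mL after 24 h, 72 h exposure. Alamar blue (resazurin) added 24 h before the end; absorbance read at 570 and 595 nm. IC50 by nonlinear regression.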

V79 [6] = assay: Cytotoxicity against chinese hamster V79 cells after 72 hrs by MTT assay; type: cell-based; conditions: Cricetulus griseus, V79, 72 h
Outline: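 V79 Chinese hamster lung fibroblasts grown in MEM with Earle's salts, 10% foetal bovine serum, 2 mM glutamine, penicillin/streptomycin, 37 °C, 5% CO₂. Seeded at 0.7 × 10⁵ cells/well. Compounds in DMSO added at 0.048–25 µg/mL after 24 h and left 72 h. MTT 0.5 mg/mL for 3 h, formazan in DMSO read at 595 nm. IC50 by nonlinear regression, two experiments in duplicate.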

MDA-MB-435 = assay: Antiproliferative activity against human MDA-MB-435 cells after 72 hrs by MTT assay; type: functional, cell-based; conditions: MDA-MB-435, 72 h
Outline: (§1)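 Cancer lines kept in RPMI-1640 with 10% foetal bovine serum, 2 mM glutamine, penicillin/streptomycin, 37 °C, 5% CO₂. Seeded at 0.7 × 10⁵ cells/well (adherent) or 0.3 × 10⁶ cells/mL (suspension). After 24 h, compounds in DMSO added at 0.048–25 µg/mL for 72 h. Medium then replaced with 0.5 mg/mL MTT for 3 h. Formazan dissolved in DMSO, absorbance read at 595 nm.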

OVCAR-8 = assay: Antiproliferative activity against human OVCAR8 cells after 72 hrs by MTT assay; type: functional, cell-based; conditions: OVCAR-8, 72 h; outline: as §1
UACC-62 = assay: Antiproliferative activity against human UACC62 cells after 72 hrs by MTT assay; type: functional, cell-based; conditions: UACC-62, 72 h; outline: as §1
DU-145 = assay: Antiproliferative activity against human DU145 cells after 72 hrs by MTT assay; type: functional, cell-based; conditions: DU-145, 72 h; outline: as §1
SF-295 = assay: Antiproliferative activity against human SF295 cells after 72 hrs by MTT assay; type: functional, cell-based; conditions: SF-295, 72 h; outline: as §1
MX1 = assay: Antiproliferative activity against human MX1 cells after 72 hrs by MTT assay; type: functional, cell-based; conditions: MX1, 72 h; outline: as §1
PC-3 [7] = assay: Antiproliferative activity against human PC3 cells after 72 hrs by MTT assay; type: functional, cell-based; conditions: PC-3, 72 h; outline: as §1
Hs-578T = assay: Antiproliferative activity against human Hs578T cells after 72 hrs by MTT assay; type: functional, cell-based; outline: as §1
COLO 205 = assay: Antiproliferative activity against human COLO205 cells after 72 hrs by MTT assay; type: functional, cell-based; conditions: COLO 205, 72 h; outline: as §1
MDA-MB-231 = assay: Antiproliferative activity against human MDA-MB-231 cells after 72 hrs by MTT assay; type: functional, cell-based; conditions: MDA-MB-231, 72 h; outline: as §1
HCT-15 = assay: Antiproliferative activity against human HCT15 cells after 72 hrs by MTT assay; type: functional, cell-based; conditions: HCT-15, 72 h; outline: as §1
SW-620 = assay: Antiproliferative activity against human SW620 cells after 72 hrs by MTT assay; type: functional, cell-based; conditions: SW-620, 72 h; outline: as §1
CCRF-CEM = assay: Antiproliferative activity against human CEM cells after 72 hrs by MTT assay; type: functional, cell-based; outline: as §1
HCT-8 = assay: Antiproliferative activity against human HCT8 cells after 72 hrs by MTT assay; type: functional, cell-based; conditions: HCT-8, 72 h; outline: as §1
HL-60 = assay: Antiproliferative activity against human HL60 cells after 72 hrs by MTT assay; type: functional, cell-based; conditions: HL-60, 72 h; outline: as §1
K562 = assay: Antiproliferative activity against human K562 cells after 72 hrs by MTT assay; type: functional, cell-based; conditions: K562, 72 h; outline: as §1

| Compound | Activity (Nucleic Acid [2]) | Activity (Nucleic Acid [3]) | pIC50 (MDA-MB-435) | pIC50 (OVCAR-8) | pIC50 (DU-145) | pIC50 (PC-3 [7]) | pIC50 (COLO 205) | pIC50 (HCT-15) | pIC50 (SW-620) | pIC50 (CCRF-CEM) | pIC50 (HCT-8) | pIC50 (HL-60) | pIC50 (K562) | Ratio IC50 (V79 [4]) | Activity [5] | pIC50 (PBMC) | pIC50 (V79 [6]) | pIC50 (UACC-62) | pIC50 (SF-295) | other results |
| --- | --- | --- | --- | --- | --- | --- | --- | --- | --- | --- | --- | --- | --- | --- | --- | --- | --- | --- | --- | --- |
| Cc1c(C)c2c(c(C)c1O)CCC(C)(COc1ccc(/C=C3/SC(=O)NC3=O)cc1)O2 (stereo unspecified) |  |  |  |  |  |  |  |  |  |  |  |  |  |  |  |  |  |  |  | pIC50 (LNCaP): 4.85; pIC50 (PC-3 [1]): 4.70 |
| Cc1c(C)c2c(c(C)c1O)CCC(C)(COc1ccc(CC3SC(=O)NC3=O)cc1)O2 (stereo unspecified) [TROGLITAZONE] |  |  |  |  |  |  |  |  |  |  |  |  |  |  |  |  |  |  |  | pIC50 (LNCaP): 4.66; pIC50 (PC-3 [1]): 4.52 |
| CCOC(=O)/C(C#N)=C/c1c2ccccc2nc2ccccc12 | Active | Active |  | 4.63 |  |  |  |  |  |  |  | 5.39 |  |  | Non-toxic |  |  |  | 4.26 |  |
| COc1cc(NS(C)(=O)=O)ccc1Nc1c2ccccc2nc2ccccc12 [AMSACRINE] |  |  |  | 5.85 | 6.52 | 5.48 | 5.96 | 6.52 | 6.52 |  | 6.52 | 7.10 |  |  |  | 4.66 | 5.24 |  | 6.30 |  |

Continued, in another order:

| Activity (Nucleic Acid [2]) | Activity (Nucleic Acid [3]) | pIC50 (MDA-MB-435) | pIC50 (OVCAR-8) | pIC50 (DU-145) | pIC50 (PC-3 [7]) | pIC50 (COLO 205) | pIC50 (HCT-15) | pIC50 (SW-620) | pIC50 (CCRF-CEM) | pIC50 (HCT-8) | pIC50 (HL-60) | pIC50 (K562) | Compound | Ratio IC50 (V79 [4]) | Activity [5] | pIC50 (PBMC) | pIC50 (V79 [6]) | pIC50 (UACC-62) | pIC50 (SF-295) | other results |
| --- | --- | --- | --- | --- | --- | --- | --- | --- | --- | --- | --- | --- | --- | --- | --- | --- | --- | --- | --- | --- |
| Active | Active | 4.81 | 4.71 | < 4.22 | 4.75 | 4.33 | 4.53 | 4.57 | < 4.22 | 5.13 | < 4.22 | < 4.22 | Cc1ccc(CN2C(=O)S/C(=C\c3c4ccccc4nc4ccccc34)C2=O)cc1 | 3.7 | Non-toxic | < 4.22 | 4.55 | 4.68 | 5.11 | pIC50 (MX1): < 4.22; pIC50 (Hs-578T): < 4.22; pIC50 (MDA-MB-231): < 4.22 |
| Active | Active | 4.85 | 5.03 |  | 4.57 | 4.64 | 4.24 | 4.50 | < 4.22 | 5.25 | < 4.22 | < 4.22 | O=C1SC(=Cc2c3ccccc3nc3ccccc23)C(=O)N1Cc1ccc(F)cc1 (mixture of isomers) | 5.9 | Non-toxic | < 4.22 | 4.49 | 5.02 | 5.25 |  |
| Active | Active | 4.65 | 5.24 | 5.02 | 4.89 | 5.20 | 4.67 | 4.70 | < 4.24 | 5.08 | < 4.24 | < 4.24 | O=C1S/C(=C\c2c3ccccc3nc3ccccc23)C(=O)N1Cc1ccc(Cl)cc1 | 3.1 | Non-toxic | < 4.24 | 4.75 | 4.54 | 5.24 | pIC50 (MX1): < 4.24; pIC50 (Hs-578T): < 4.24; pIC50 (MDA-MB-231): < 4.24 |
| Active | Active | 4.59 | 4.43 |  | 5.07 | < 4.28 | 4.70 | 4.45 | < 4.28 | 4.95 | < 4.28 | < 4.28 | O=C1SC(=Cc2c3ccccc3nc3ccccc23)C(=O)N1Cc1ccc(Br)cc1 (mixture of isomers) | 3.1 | Non-toxic | < 4.28 | 4.65 | 4.29 | 5.14 |  |

Source: ChEMBL document CHEMBL2034918, “Synthesis and cytotoxic activity of new acridine-thiazolidine derivatives” (Bioorg Med Chem, 2012)
